Measurements published in ChEMBL document CHEMBL4689842, “EUbOPEN Chemogenomics Library wave 1” (2021).

Key:
Assay type in all cases: toxicity, cell-based
U2OS = experiment: Incucyte cell viability with U2OS; settings: human, 10 µM, compound concentration 10 uM; also: filed as whole numbers so only -1 and 0 and 1 occur
Fibroblast = experiment: Multiplex assay against human fibroblast
In short: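 Four dyes were applied at seeding to live cells: Hoechst33342, BioTracker Green Microtubule Cytoskeleton Dye, MitoTracker Red and Annexin V Alexa Fluor 680. Imaging after compound addition used a CQ1 microscope at 37°C and 5% CO2. CellPathfinder machine-learning gating then sorted cells into Hoechst high-intensity objects or normal cells, normal cells into healthy, pyknosed or fragmented nuclei, and pyknosed cells into mitotic or apoptotic, with tubulin, mitochondrial-mass and membrane-permeability phenotypes given as per cents of healthy-nucleus cells.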

HEK-293T = experiment: Incucyte cell viability with HEK293T; settings: human, 10 µM, compound concentration 10 uM; also: filed as whole numbers so only -1 and 0 and 1 occur
[1] = 0 h, replicate number 1, timepoint 0 hours
[2] = 12 h, replicate number 1, timepoint 12 hours
[3] = 18 h, replicate number 1, timepoint 18 hours
[4] = 24 h, replicate number 1, timepoint 24 hours
[5] = 12 h, 1 µM, compound concentration 1 uM, replicate 1
[6] = 12 h, 1 µM, compound concentration 1 uM, replicate 2
[7] = 12 h, 10 µM, compound concentration 10 uM, replicate 1
[8] = 12 h, 10 µM, compound concentration 10 uM, replicate 2
[9] = 24 h, 1 µM, compound concentration 1 uM, replicate 1
[10] = 24 h, 1 µM, compound concentration 1 uM, replicate 2
[11] = 24 h, 10 µM, compound concentration 10 uM, replicate 1
[12] = 24 h, 10 µM, compound concentration 10 uM, replicate 2
[13] = 48 h, 1 µM, compound concentration 1 uM, replicate 1
[14] = 48 h, 1 µM, compound concentration 1 uM, replicate 2
[15] = 48 h, 10 µM, compound concentration 10 uM, replicate 1
[16] = 48 h, 10 µM, compound concentration 10 uM, replicate 2

With `CCCCN(CC)c1nc(C)nc2c1c(C)cn2-c1c(C)cc(C)cc1C.Cl` the “Growth Rate” value (U2OS; [1]) was 0, the “Growth Rate” value (U2OS; 6 h, replicate number 2, timepoint 6 hours) was 1 and the “Growth Rate” value (U2OS; [2]) was 0. The “Growth Rate” value (U2OS; [3]) was 0, the “Growth Rate” value (U2OS; 18 h, replicate number 2, timepoint 18 hours) was 1 and the “Growth Rate” value (U2OS; [4]) was 0. The “Growth Rate” value (U2OS; 24 h, replicate number 2, timepoint 24 hours) was 1, the “Population Apoptotic (%)” value (Fibroblast; [5]) was 63% and the “Population Fragmented Nuclei (%)” value (Fibroblast; [5]) was 23%. For the same molecule, the “Population Healthy Nuclei (%)” value (Fibroblast; [5]) was 44%, the “Population Hoechst High Intensity Objects (%)” value (Fibroblast; [5]) was 11% and the “Population Membrane Permeable-Phenotype (%)” value (Fibroblast; [5]) was 27%. For the same molecule, the “Population Mitochondria Different-Phenotype (%)” value (Fibroblast; [5]) was 9%, the “Population Mitotic Cells (%)” value (Fibroblast; [5]) was 36% and the “Population Normal (%)” value (Fibroblast; [5]) was 88%. The “Population Pyknosed Nuclei (%)” value (Fibroblast; [5]) was 31%, the “Population Tubulin-Different-Phenotype (%)” value (Fibroblast; [5]) was 46% and the “Total Cell Count” value (Fibroblast; [5]) was 108. For the same molecule, the “Population Apoptotic (%)” value (Fibroblast; [6]) was 55%, the “Population Fragmented Nuclei (%)” value (Fibroblast; [6]) was 13% and the “Population Healthy Nuclei (%)” value (Fibroblast; [6]) was 77%. The “Population Hoechst High Intensity Objects (%)” value (Fibroblast; [6]) was 3%, the “Population Membrane Permeable-Phenotype (%)” value (Fibroblast; [6]) was 5% and the “Population Mitochondria Different-Phenotype (%)” value (Fibroblast; [6]) was 8%. For the same molecule, the “Population Mitotic Cells (%)” value (Fibroblast; [6]) was 44%, the “Population Normal (%)” value (Fibroblast; [6]) was 96% and the “Population Pyknosed Nuclei (%)” value (Fibroblast; [6]) was 9%. The “Population Tubulin-Different-Phenotype (%)” value (Fibroblast; [6]) was 14%, the “Total Cell Count” value (Fibroblast; [6]) was 95 and the “Population Apoptotic (%)” value (Fibroblast; [7]) was 57%. The “Population Fragmented Nuclei (%)” value (Fibroblast; [7]) was 30%, the “Population Healthy Nuclei (%)” value (Fibroblast; [7]) was 37% and the “Population Hoechst High Intensity Objects (%)” value (Fibroblast; [7]) was 13%. The “Population Membrane Permeable-Phenotype (%)” value (Fibroblast; [7]) was 32%, the “Population Mitochondria Different-Phenotype (%)” value (Fibroblast; [7]) was 16% and the “Population Mitotic Cells (%)” value (Fibroblast; [7]) was 42%. For the same molecule, the “Population Normal (%)” value (Fibroblast; [7]) was 86%, the “Population Pyknosed Nuclei (%)” value (Fibroblast; [7]) was 31% and the “Population Tubulin-Different-Phenotype (%)” value (Fibroblast; [7]) was 84%. For the same molecule, the “Total Cell Count” value (Fibroblast; [7]) was 76, the “Population Apoptotic (%)” value (Fibroblast; [8]) was 20% and the “Population Fragmented Nuclei (%)” value (Fibroblast; [8]) was 9%. For the same molecule, the “Population Healthy Nuclei (%)” value (Fibroblast; [8]) was 83%, the “Population Hoechst High Intensity Objects (%)” value (Fibroblast; [8]) was 6% and the “Population Membrane Permeable-Phenotype (%)” value (Fibroblast; [8]) was 4%. The “Population Mitochondria Different-Phenotype (%)” value (Fibroblast; [8]) was 55%, the “Population Mitotic Cells (%)” value (Fibroblast; [8]) was 80% and the “Population Normal (%)” value (Fibroblast; [8]) was 93%. The “Population Pyknosed Nuclei (%)” value (Fibroblast; [8]) was 6%, the “Population Tubulin-Different-Phenotype (%)” value (Fibroblast; [8]) was 19% and the “Total Cell Count” value (Fibroblast; [8]) was 78. The “Population Apoptotic (%)” value (Fibroblast; [9]) was 57%, the “Population Fragmented Nuclei (%)” value (Fibroblast; [9]) was 30% and the “Population Healthy Nuclei (%)” value (Fibroblast; [9]) was 49%. The “Population Hoechst High Intensity Objects (%)” value (Fibroblast; [9]) was 11%, the “Population Membrane Permeable-Phenotype (%)” value (Fibroblast; [9]) was 21% and the “Population Mitochondria Different-Phenotype (%)” value (Fibroblast; [9]) was 8%. For the same molecule, the “Population Mitotic Cells (%)” value (Fibroblast; [9]) was 42%, the “Population Normal (%)” value (Fibroblast; [9]) was 88% and the “Population Pyknosed Nuclei (%)” value (Fibroblast; [9]) was 20%. For the same molecule, the “Population Tubulin-Different-Phenotype (%)” value (Fibroblast; [9]) was 36%, the “Total Cell Count” value (Fibroblast; [9]) was 107 and the “Population Apoptotic (%)” value (Fibroblast; [10]) was 29%. The “Population Fragmented Nuclei (%)” value (Fibroblast; [10]) was 13%, the “Population Healthy Nuclei (%)” value (Fibroblast; [10]) was 70% and the “Population Hoechst High Intensity Objects (%)” value (Fibroblast; [10]) was 5%. For the same molecule, the “Population Membrane Permeable-Phenotype (%)” value (Fibroblast; [10]) was 3%, the “Population Mitochondria Different-Phenotype (%)” value (Fibroblast; [10]) was 6% and the “Population Mitotic Cells (%)” value (Fibroblast; [10]) was 70%. For the same molecule, the “Population Normal (%)” value (Fibroblast; [10]) was 94%, the “Population Pyknosed Nuclei (%)” value (Fibroblast; [10]) was 15% and the “Population Tubulin-Different-Phenotype (%)” value (Fibroblast; [10]) was 7%. For the same molecule, the “Total Cell Count” value (Fibroblast; [10]) was 116, the “Population Apoptotic (%)” value (Fibroblast; [11]) was 73% and the “Population Fragmented Nuclei (%)” value (Fibroblast; [11]) was 30%. The “Population Healthy Nuclei (%)” value (Fibroblast; [11]) was 47%, the “Population Hoechst High Intensity Objects (%)” value (Fibroblast; [11]) was 26% and the “Population Membrane Permeable-Phenotype (%)” value (Fibroblast; [11]) was 14%. The “Population Mitochondria Different-Phenotype (%)” value (Fibroblast; [11]) was 32%, the “Population Mitotic Cells (%)” value (Fibroblast; [11]) was 26% and the “Population Normal (%)” value (Fibroblast; [11]) was 73%. The “Population Pyknosed Nuclei (%)” value (Fibroblast; [11]) was 21%, the “Population Tubulin-Different-Phenotype (%)” value (Fibroblast; [11]) was 88% and the “Total Cell Count” value (Fibroblast; [11]) was 97. For the same molecule, the “Population Apoptotic (%)” value (Fibroblast; [12]) was 25%, the “Population Fragmented Nuclei (%)” value (Fibroblast; [12]) was 8% and the “Population Healthy Nuclei (%)” value (Fibroblast; [12]) was 80%. The “Population Hoechst High Intensity Objects (%)” value (Fibroblast; [12]) was 4%, the “Population Membrane Permeable-Phenotype (%)” value (Fibroblast; [12]) was 3% and the “Population Mitochondria Different-Phenotype (%)” value (Fibroblast; [12]) was 54%. The “Population Mitotic Cells (%)” value (Fibroblast; [12]) was 75%, the “Population Normal (%)” value (Fibroblast; [12]) was 95% and the “Population Pyknosed Nuclei (%)” value (Fibroblast; [12]) was 11%. For the same molecule, the “Population Tubulin-Different-Phenotype (%)” value (Fibroblast; [12]) was 21%, the “Total Cell Count” value (Fibroblast; [12]) was 74 and the “Population Apoptotic (%)” value (Fibroblast; [13]) was 50%. For the same molecule, the “Population Fragmented Nuclei (%)” value (Fibroblast; [13]) was 24%, the “Population Healthy Nuclei (%)” value (Fibroblast; [13]) was 61% and the “Population Hoechst High Intensity Objects (%)” value (Fibroblast; [13]) was 16%. For the same molecule, the “Population Membrane Permeable-Phenotype (%)” value (Fibroblast; [13]) was 13%, the “Population Mitochondria Different-Phenotype (%)” value (Fibroblast; [13]) was 6% and the “Population Mitotic Cells (%)” value (Fibroblast; [13]) was 50%. The “Population Normal (%)” value (Fibroblast; [13]) was 83%, the “Population Pyknosed Nuclei (%)” value (Fibroblast; [13]) was 14% and the “Population Tubulin-Different-Phenotype (%)” value (Fibroblast; [13]) was 32%. The “Total Cell Count” value (Fibroblast; [13]) was 118, the “Population Apoptotic (%)” value (Fibroblast; [14]) was 100% and the “Population Fragmented Nuclei (%)” value (Fibroblast; [14]) was 26%. For the same molecule, the “Population Healthy Nuclei (%)” value (Fibroblast; [14]) was 71%, the “Population Hoechst High Intensity Objects (%)” value (Fibroblast; [14]) was 6% and the “Population Membrane Permeable-Phenotype (%)” value (Fibroblast; [14]) was 6%. For the same molecule, the “Population Mitochondria Different-Phenotype (%)” value (Fibroblast; [14]) was 4%, the “Population Mitotic Cells (%)” value (Fibroblast; [14]) was 0% and the “Population Normal (%)” value (Fibroblast; [14]) was 93%. The “Population Pyknosed Nuclei (%)” value (Fibroblast; [14]) was 2%, the “Population Tubulin-Different-Phenotype (%)” value (Fibroblast; [14]) was 46% and the “Total Cell Count” value (Fibroblast; [14]) was 93. The “Population Apoptotic (%)” value (Fibroblast; [15]) was 75%, the “Population Fragmented Nuclei (%)” value (Fibroblast; [15]) was 43% and the “Population Healthy Nuclei (%)” value (Fibroblast; [15]) was 51%. For the same molecule, the “Population Hoechst High Intensity Objects (%)” value (Fibroblast; [15]) was 20%, the “Population Membrane Permeable-Phenotype (%)” value (Fibroblast; [15]) was 13% and the “Population Mitochondria Different-Phenotype (%)” value (Fibroblast; [15]) was 18%. The “Population Mitotic Cells (%)” value (Fibroblast; [15]) was 25%, the “Population Normal (%)” value (Fibroblast; [15]) was 79% and the “Population Pyknosed Nuclei (%)” value (Fibroblast; [15]) was 4%. For the same molecule, the “Population Tubulin-Different-Phenotype (%)” value (Fibroblast; [15]) was 60%, the “Total Cell Count” value (Fibroblast; [15]) was 104 and the “Population Apoptotic (%)” value (Fibroblast; [16]) was 66%. The “Population Fragmented Nuclei (%)” value (Fibroblast; [16]) was 46%, the “Population Healthy Nuclei (%)” value (Fibroblast; [16]) was 50% and the “Population Hoechst High Intensity Objects (%)” value (Fibroblast; [16]) was 12%. The “Population Membrane Permeable-Phenotype (%)” value (Fibroblast; [16]) was 20%, the “Population Mitochondria Different-Phenotype (%)” value (Fibroblast; [16]) was 10% and the “Population Mitotic Cells (%)” value (Fibroblast; [16]) was 33%. The “Population Normal (%)” value (Fibroblast; [16]) was 87%, the “Population Pyknosed Nuclei (%)” value (Fibroblast; [16]) was 3% and the “Population Tubulin-Different-Phenotype (%)” value (Fibroblast; [16]) was 89%. For the same molecule, the “Total Cell Count” value (Fibroblast; [16]) was 189, the “Growth Rate” value (HEK-293T; [1]) was 0 and the “Growth Rate” value (HEK-293T; 6 h, replicate number 1, timepoint 6 hours) was 0. For the same molecule, the “Growth Rate” value (HEK-293T; [2]) was 0, the “Growth Rate” value (HEK-293T; [3]) was 0 and the “Growth Rate” value (HEK-293T; [4]) was 0.
